Results on 1 molecule are retold here after paper PMC5574666 (International Journal of Nanomedicine, 2017).

One may read the Cmax as the maximum level reached in the sampled fluid or tissue. Usually Vd stands for a proportionality between amount in the body and measured concentration, not a real space.

Values joined by “and” are separate entries in the source; they are usually repeats but may differ in a detail not shown here. Equal values may be shown once.

The test system of series [1] is MCF-7 cells. The series can be described thus: Cellular uptake. It is filed as cell-based, Human. Particulars: 6 and 24 h.
Series [2] in a line: Biodistribution of DOX in tumor-bearing mice. The note with it: BALB/c nude mice bearing MCF-7/ADR tumors, 5 mg·kg^−1 DOX i.v., 1, 6, 12, 24 hours. It is filed as in vivo.
A short description of series [3]: In vivo pharmacokinetic study. Particulars: male Sprague-Dawley rats, 5 mg·kg^−1 DOX i.v., n=6.
For another series, the system named is MCF-7/ADR cells. The series can be described thus: Cellular uptake. It is filed as cell-based, Human. Particulars: MCF-7/ADR cells compared with MCF-7 cells. The method in brief: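 MCF-7 and MCF-7/ADR cells were grown in DMEM with 10% FBS and 1% penicillin-streptomycin at 37°C and 5% CO2. They were seeded at 5×10^4 per well in 24-well plates and grown 24 h.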

The next series can be described thus: In vivo toxicity study. On the set-up: species or system BALB/c nude mice. The method, boiled down:
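Male BALB/c nude mice bearing MCF-7/ADR xenografts were randomized into five groups when tumors reached ~100 mm3. Groups received i.v. saline, carrier or test formulations. Body weight was tracked during the efficacy study. At its end, heart, liver, spleen, lung and kidney were excised, stained with H&E and examined microscopically at 200×.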

The nature of another series: Maximum tolerated dose. It is filed as in vivo. The note with it: BALB/c mice; for Animal death: 2 weeks. The method in brief:
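Female BALB/c mice were randomized into three formulation groups. […] Body weight and survival were monitored daily for 2 weeks. MTD was taken as the highest dose causing neither death from systemic toxicity nor >15% body weight loss over the study.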

The subject of series [4] is MCF-7 cells. The series can be described thus: Cytotoxicity MTT assay. Particulars: 0.1-10 μg·mL^−1, 48 hours. In kind it is cell-based, Human.

On to `COc1cccc2c1C(=O)c1c(O)c3c(c(O)c1C2=O)C[C@@](O)(C(=O)CO)C[C@@H]3O[C@H]1C[C@H](N)[C@H](O)[C@H](C)O1` [DOX, doxorubicin], for which, in the series on MCF-7 cells [1], the internalization into cells result was “internalized into MCF-7 cells in a time-dependent manner”. Besides, in series [2], the “DOX content in tumor” value is recorded as “negligible after 6 hours”. Moreover, in series [3], the “AUC0–∞” value stood at 36.318 ± 6.517 µg/mL/h, the CL was 2.37 ± 0.467 mL/min/kg, the Cmax was determined as 10275 ± 1219 ng/mL and the “MRT0–∞” value came to 3.429 ± 0.658 h. Further, the Vd in series [3] was determined as 0.300 ± 0.073 L/kg. The internalization into cells result with MCF-7/ADR cells is reported as “substantially reduced”. In addition, in the series “In vivo toxicity study” (BALB/c nude mice bearing MCF-7/ADR tumors, 5 mg DOX/kg), the bodyweight reduction came out at 30%. In addition, in “In vivo toxicity study” (end of the antitumor inhibition test), the “H&E histology of main organs (heart, liver, spleen, lung, kidney)” value is “caused cardiotoxicity”. In “Maximum tolerated dose” (single i.v. dose 5 mg/kg DOX), the Weight loss turned out to be 2.0% and the Animal death is 0/3. In “Maximum tolerated dose” (single i.v. dose 10 mg/kg DOX), the Weight loss was determined as 7.4% and the Animal death is 0/3. In addition, the Animal death in the series “Maximum tolerated dose” (single i.v. dose 15 mg/kg DOX, 15 mg/kg) was 2 out of 3 and 2/3. For the same molecule, the cell viability entry with MCF-7 cells [4] is reported as “effectively reduced the viability of MCF-7 cells in a dose-dependent manner”.
